Data from PMC3401020 (Bioorganic & medicinal chemistry, 2011).

Experiments:
[1] = NMR stability measurements in wet methanol; assay type: physicochemical; details: assay timescale
COX-2 = molecular target: T1, COX-2 (Mus musculus, UniProt Q05769); test: COX-2 inhibition, conversion of [14C]-arachidonic acid to [14C]-prostaglandins; assay type: biochemical, murine; details: 25 μM concentration
T1 sequence (Q05769 18-604): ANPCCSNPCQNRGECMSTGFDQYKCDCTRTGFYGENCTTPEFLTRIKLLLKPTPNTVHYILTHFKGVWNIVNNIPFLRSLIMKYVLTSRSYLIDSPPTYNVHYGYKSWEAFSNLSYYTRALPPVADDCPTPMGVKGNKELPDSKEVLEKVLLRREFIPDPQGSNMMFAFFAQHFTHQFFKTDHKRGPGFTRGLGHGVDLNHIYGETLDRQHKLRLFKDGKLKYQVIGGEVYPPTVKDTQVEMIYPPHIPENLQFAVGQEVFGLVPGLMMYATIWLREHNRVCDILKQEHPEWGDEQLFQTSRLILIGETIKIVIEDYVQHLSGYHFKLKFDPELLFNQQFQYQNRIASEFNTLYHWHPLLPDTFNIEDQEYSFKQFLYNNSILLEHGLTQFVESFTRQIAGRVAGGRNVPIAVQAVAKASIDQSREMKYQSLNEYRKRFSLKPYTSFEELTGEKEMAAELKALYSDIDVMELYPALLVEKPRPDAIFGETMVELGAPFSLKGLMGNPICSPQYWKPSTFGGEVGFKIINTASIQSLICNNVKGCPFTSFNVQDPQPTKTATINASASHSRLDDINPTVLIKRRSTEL
Procedure, shortened: (§1)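 Carbaborane esters of indomethacin screened at 25 μM against ovine COX-1 and murine COX-2, measuring conversion of [14C]-arachidonic acid to [14C]-prostaglandins. Reactions were stopped, then substrate consumption was read by thin-layer chromatography.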

COX-1 [2] = molecular target: T2, COX-1 (Ovis aries, UniProt P05979); test: COX-1 inhibition, conversion of [14C]-arachidonic acid to [14C]-prostaglandins; assay type: biochemical, ovine; details: 25 μM concentration
T2 sequence (P05979 25-600): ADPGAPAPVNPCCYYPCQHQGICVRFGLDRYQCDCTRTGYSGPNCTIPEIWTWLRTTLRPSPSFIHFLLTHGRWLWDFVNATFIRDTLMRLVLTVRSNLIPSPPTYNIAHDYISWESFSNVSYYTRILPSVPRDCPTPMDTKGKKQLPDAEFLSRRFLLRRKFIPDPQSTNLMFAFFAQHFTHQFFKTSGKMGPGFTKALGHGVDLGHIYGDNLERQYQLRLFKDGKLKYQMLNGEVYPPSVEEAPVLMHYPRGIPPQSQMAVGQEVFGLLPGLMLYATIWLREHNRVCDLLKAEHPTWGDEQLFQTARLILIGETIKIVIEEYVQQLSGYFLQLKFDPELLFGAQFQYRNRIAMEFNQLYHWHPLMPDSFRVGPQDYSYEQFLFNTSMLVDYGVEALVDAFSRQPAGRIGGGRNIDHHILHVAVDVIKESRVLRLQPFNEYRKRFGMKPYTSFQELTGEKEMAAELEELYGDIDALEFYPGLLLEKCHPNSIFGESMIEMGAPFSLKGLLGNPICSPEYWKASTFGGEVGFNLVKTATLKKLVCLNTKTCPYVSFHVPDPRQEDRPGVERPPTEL
Procedure, shortened: as §1

COX-1 [3] = molecular target: T2, COX-1; details: already reported; cited from earlier work

2-{1-[(4-Chlorophenyl)carbonyl]-5-methoxy-2-methyl-1H-indol-3-yl}acetic acid 1-(1,2-dicarba-closo-dodecaboranyl) ester [5o]
stability in wet methanol (NMR) [1]: stable | COX-2 inhibition in screen (COX-2): by far the best COX-inhibition | COX-1 inhibition in screen (COX-1 [2]): by far the best COX-inhibition

COc1ccc2c(c1)c(CC(=O)Oc1ccccc1)c(C)n2C(=O)c1ccc(Cl)cc1 [compound 10]
IC50 COX-1 (COX-1 [3]): inactive
